Values after ≈ are worked out from the molar mass of the structure shown.
Key:
Plasmodium falciparum = assay: Antimalarial activity against chloroquine-sensitive Plasmodium falciparum 3D7 […] after 72 hrs by twofold serial dilution method; type: functional, organism-based
Procedure, shortened: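 P. falciparum 3D7 erythrocyte culture, 2.5% cell suspension at 0.5% parasitaemia. Compounds were twofold serially diluted from 500 ng/mL (seven concentrations) in duplicate wells and incubated 72 h. Lysis buffer with SYBR Green I (Tris pH 7.5, EDTA, saponin, Triton X-100) was added, followed by 1 h at room temperature and a fluorescence read. IC50 from non-linear regression dose–response curves.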

[1] = Selectivity index, ratio of CC50 for african green monkey (Cercopithecus aethiops) Vero cells to IC50 for chloroquine-sensitive Plasmodium falciparum 3D7; type: functional
Procedure, shortened: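 SI is Vero CC50 divided by the antiplasmodial IC50. For CC50, Vero (C-1008) cells at 1 × 10⁴ cells/well were exposed to varying compound concentrations for 72 h with an MTT read-out. CC50 is the concentration killing 50% of cells.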

Plasmodium yoelii [2] = assay: Antiplasmodial activity against Plasmodium yoelii infected in Swiss mice (Mus musculus) erythrocytes assessed as inhibition of beta-hematin formation after 16 hrs by fluorescence assay; type: functional, organism-based; settings: in the assay text read “absorbance measurement at 400 nm” for “fluorescence assay”
Procedure, shortened: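 Plasma came from P. yoelii-infected mouse blood at about 50% parasitemia, collected in citrate and centrifuged. The mix held 100 mM sodium acetate pH 5.1, 50 µL plasma and 100 µM hemin substrate in 1.0 mL, run in triplicate at 37 °C for 16 h with shaking. The pellet was dissolved in Tris-HCl pH 7.4 with 2.5% SDS. Absorbance at 400 nm; IC50 by non-linear regression.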

Plasmodium yoelii [3] = assay: Antimalarial activity against chloroquine-resistant Plasmodium yoelii N67 infected in Swiss mice (Mus musculus) assessed as inhibition of parasitaemia at 10 mg/kg, perorally administered for 4 days measured on day 4 post-infection; type: functional; settings: N67, 96 h, route oral
Procedure, shortened: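 Swiss mice were inoculated with 1 × 10⁶ P. yoelii N-67 parasitized RBC on day 0. Groups of five were dosed with chloroquine orally at 10 mg/kg once daily from day 0 to 3. Parasitaemia was read from thin blood smears on day 4, and percent suppression was calculated from the group mean against untreated controls.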

Plasmodium yoelii [4] = assay: Antimalarial activity against chloroquine-resistant Plasmodium yoelii N67 infected in Swiss mice (Mus musculus) assessed as inhibition of parasitaemia at 50 mg/kg, intraperitoneally administered daily for 4 days measured on day 4 post-infection; type: functional; settings: for inhibition in vivo at 50 mg/kg: N67, ip, 96 h, route intraperitoneal
Procedure, shortened: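 Swiss mice were inoculated with 1 × 10⁶ P. yoelii N-67 parasitized RBC on day 0. Groups of five received compound as an aqueous suspension with a few drops of Tween 80, at 50 mg/kg/day intraperitoneally once daily from day 0 to 3. Parasitaemia was read from thin smears on day 4, with group-mean percent suppression against untreated controls.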

[5] = Plasmodium falciparum, 3D7, Vero, 72 h, read-out: IC50

| SMILES | IC50 (Plasmodium falciparum; vero) | IC50 (Plasmodium falciparum; [5]) [µg/mL] | Ratio CC50/IC50 [1] | IC50 (Plasmodium yoelii [2]; Plasmodium yoelii, 16 h) [µg/mL] | other results |
| --- | --- | --- | --- | --- | --- |
| O=C(C(=O)N1CCN(CCNc2ccnc3cc(Cl)ccc23)CC1)c1c[nH]c2ccccc12 | Not Active | – | – | – | – |
| Clc1ccc2c(NCCCNc3nc(NCCCN4CCOCC4)nc(N4CCOCC4)n3)ccnc2c1 | – | 0.0521 (≈ 0.096 µM) | 706.15 | 8.6 (≈ 15.9 µM) | – |
| CN(C)CCNC(=O)C(=O)N1CCN(CCNc2ccnc3cc(Cl)ccc23)CC1 | – | 0.0844 (≈ 0.195 µM) | 65 | < 20 | – |
| Cc1ccc(S(=O)(=O)n2cc(C(=O)C(=O)N3CCN(CCNc4ccnc5cc(Cl)ccc45)CC3)c3ccccc32)cc1 | Not Active | – | – | – | – |
| O=C(NCCCN1CCOCC1)C(=O)N1CCN(c2ccnc3cc(Cl)ccc23)CC1 | Not Active | – | – | – | – |
| CN(C)CCNc1nc(NCCNc2ccnc3cc(Cl)ccc23)nc(N2CCCCC2)n1 | – | 0.0159 (≈ 0.0338 µM) | 1062.3 | 13.3 (≈ 28.4 µM) | – |
| CN1CCN(c2nc(NCCCNc3ccnc4cc(Cl)ccc34)nc(N3CCCCC3)n2)CC1 | – | 0.00913 (≈ 0.0184 µM) | 530.2 | 7.45 (≈ 15 µM) | – |
| O=C(C(=O)N1CCN(c2ccnc3cc(Cl)ccc23)CC1)c1c[nH]c2ccccc12 | Not Active | – | – | – | – |
| CCN(CC)CCNc1nc(NCCCNc2ccnc3cc(Cl)ccc23)nc(N2CCCCC2)n1 | – | 0.00897 (≈ 0.0175 µM) | 1011.15 | 7.45 (≈ 14.5 µM) | – |
| CC(C)(C)NC(=O)C(=O)N1CCN(CCNc2ccnc3cc(Cl)ccc23)CC1 | Not Active | – | – | – | – |
| O=C(NCCCN1CCOCC1)C(=O)N1CCN(CCNc2ccnc3cc(Cl)ccc23)CC1 | – | 0.0408 (≈ 0.0835 µM) | 1221.84 | – | IC50 (Plasmodium yoelii [2]): Not Active |
| CCCCNC(=O)C(=O)NCCNc1ccnc2cc(Cl)ccc12 | – | 0.233 (≈ 0.668 µM) | 18.88 | 6.76 (≈ 19.4 µM) | – |
| CCN(CC)CCCC(C)Nc1ccnc2cc(Cl)ccc12 (configuration not stated) [CHLOROQUINE] | – | – | – | 4.87 (≈ 15.2 µM) | inhibition in vivo at 10 mg/kg (Plasmodium yoelii [3]): 99% |
| Cn1cc(C(=O)C(=O)N2CCN(CCNc3ccnc4cc(Cl)ccc34)CC2)c2ccccc21 | Not Active | – | – | – | – |
| O=C(NCCN1CCOCC1)C(=O)N1CCN(c2ccnc3cc(Cl)ccc23)CC1 | Not Active | – | – | – | – |
| Clc1ccc2c(NCCCNc3nc(NCCN4CCOCC4)nc(N4CCOCC4)n3)ccnc2c1 | – | 0.0179 (≈ 0.0338 µM) | 1017.32 | 8.72 (≈ 16.5 µM) | – |
| CCCCNC(=O)C(=O)NCCCNc1ccnc2cc(Cl)ccc12 | – | 0.233 (≈ 0.643 µM) | 38.13 | 15.7 (≈ 43.2 µM) | – |
| CCN(CC)CCNc1nc(NCCNc2ccnc3cc(Cl)ccc23)nc(N2CCOCC2)n1 | – | 0.0297 (≈ 0.0595 µM) | 1663.75 | 9.42 (≈ 18.8 µM) | – |
| CCN(CC)CCNc1nc(NCCNc2ccnc3cc(Cl)ccc23)nc(N2CCCCC2)n1 | – | 0.0147 (≈ 0.0295 µM) | 223.13 | 10.2 (≈ 20.4 µM) | – |
| CCN(CC)CCNC(=O)C(=O)NCCNc1ccnc2cc(Cl)ccc12 | – | 0.0503 (≈ 0.128 µM) | 605.61 | 7.01 (≈ 17.9 µM) | – |
| O=C(NCCCNc1ccnc2cc(Cl)ccc12)C(=O)NCCCN1CCOCC1 | – | 0.0254 (≈ 0.0586 µM) | 1625.52 | 8.74 (≈ 20.1 µM) | inhibition in vivo at 50 mg/kg (Plasmodium yoelii [4]): 21.4% |
| O=C(NCCCN1CCOCC1)C(=O)NCCNc1ccnc2cc(Cl)ccc12 | – | 0.0313 (≈ 0.0746 µM) | 1567.05 | 7.18 (≈ 17.1 µM) | inhibition in vivo at 50 mg/kg (Plasmodium yoelii [4]): 43.6% |
| CCN(CC)CCNC(=O)C(=O)N1CCN(CCNc2ccnc3cc(Cl)ccc23)CC1 | – | 0.0798 (≈ 0.173 µM) | 194 | – | IC50 (Plasmodium yoelii [2]): Not Active |
| CCCCNC(=O)C(=O)N1CCN(CCNc2ccnc3cc(Cl)ccc23)CC1 | Not Active | – | – | – | – |
| CC(C)(C)NC(=O)C(=O)N1CCN(c2ccnc3cc(Cl)ccc23)CC1 | Not Active | – | – | – | – |

| SMILES | IC50 (Plasmodium falciparum; vero) | IC50 (Plasmodium falciparum; [5]) [µg/mL] | Ratio CC50/IC50 [1] | IC50 (Plasmodium yoelii [2]; Plasmodium yoelii, 16 h) [µg/mL] | other results |
| --- | --- | --- | --- | --- | --- |
| O=C(NCCN1CCOCC1)C(=O)N1CCN(CCNc2ccnc3cc(Cl)ccc23)CC1 | – | 0.262 (≈ 0.551 µM) | 183.05 | 14.2 (≈ 29.8 µM) | – |
| CN(C)CCNc1nc(NCCCNc2ccnc3cc(Cl)ccc23)nc(N2CCOCC2)n1 | – | 0.164 (≈ 0.337 µM) | 219.77 | 7.94 (≈ 16.3 µM) | – |
| CN(C)CCNc1nc(NCCCNc2ccnc3cc(Cl)ccc23)nc(N2CCCCC2)n1 | – | 0.0156 (≈ 0.0323 µM) | 330.11 | 8.19 (≈ 16.9 µM) | – |
| Clc1ccc2c(NCCNc3nc(NCCCN4CCOCC4)nc(N4CCOCC4)n3)ccnc2c1 | – | 0.0222 (≈ 0.042 µM) | 2405.86 | 8.58 (≈ 16.2 µM) | – |
| CN(C)CCNC(=O)C(=O)N1CCN(c2ccnc3cc(Cl)ccc23)CC1 | Not Active | – | – | – | – |
| Cc1ccc(S(=O)(=O)n2cc(C(=O)C(=O)N3CCN(c4ccnc5cc(Cl)ccc45)CC3)c3ccccc32)cc1 | Not Active | – | – | – | – |
| CN(C)CCNc1nc(NCCNc2ccnc3cc(Cl)ccc23)nc(N2CCOCC2)n1 | – | 0.0394 (≈ 0.0835 µM) | 1291.71 | 8.1 (≈ 17.2 µM) | – |
| CCN(CC)CCNC(=O)C(=O)NCCCNc1ccnc2cc(Cl)ccc12 | – | 0.0156 (≈ 0.0384 µM) | 232.99 | 7.99 (≈ 19.7 µM) | – |
| CN(C)CCNC(=O)C(=O)NCCCNc1ccnc2cc(Cl)ccc12 | – | 0.0264 (≈ 0.0699 µM) | 2527.65 | 7.98 (≈ 21.1 µM) | inhibition in vivo at 50 mg/kg (Plasmodium yoelii [4]): 70.5% |
| Clc1ccc2c(NCCNc3nc(NCCCN4CCOCC4)nc(N4CCCCC4)n3)ccnc2c1 | – | 0.0656 (≈ 0.125 µM) | 65.21 | 7.79 (≈ 14.8 µM) | – |
| CN1CCN(c2nc(NCCNc3ccnc4cc(Cl)ccc34)nc(N3CCOCC3)n2)CC1 | – | 0.01 (≈ 0.0207 µM) | 4692.08 | 6.19 (≈ 12.8 µM) | Activity (Plasmodium yoelii [4]): Toxic |
| Clc1ccc2c(NCCCNc3nc(NCCN4CCOCC4)nc(N4CCCCC4)n3)ccnc2c1 | Not Active | – | – | – | – |
| O=C(NCCNc1ccnc2cc(Cl)ccc12)C(=O)NCCN1CCOCC1 | – | 0.0908 (≈ 0.224 µM) | 567.43 | 6.87 (≈ 16.9 µM) | – |
| CCCCNC(=O)C(=O)N1CCN(c2ccnc3cc(Cl)ccc23)CC1 | Not Active | – | – | – | – |
| Cn1cc(C(=O)C(=O)N2CCN(c3ccnc4cc(Cl)ccc34)CC2)c2ccccc21 | Not Active | – | – | – | – |
| CN(C)CCNC(=O)C(=O)NCCNc1ccnc2cc(Cl)ccc12 | – | 0.0316 (≈ 0.0868 µM) | 383.03 | 11.1 (≈ 30.5 µM) | – |
| CN1CCN(c2nc(NCCCNc3ccnc4cc(Cl)ccc34)nc(N3CCOCC3)n2)CC1 | – | 0.0401 (≈ 0.0805 µM) | 704.25 | 8.55 (≈ 17.2 µM) | – |
| CCN(CC)CCNC(=O)C(=O)N1CCN(c2ccnc3cc(Cl)ccc23)CC1 | – | 0.042 (≈ 0.1 µM) | 1183.41 | < 20 | – |
| Clc1ccc2c(NCCNc3nc(NCCN4CCOCC4)nc(N4CCOCC4)n3)ccnc2c1 | – | 0.0482 (≈ 0.0937 µM) | 1176.4 | 17.2 (≈ 33.4 µM) | – |
| CCN(CC)CCNc1nc(NCCCNc2ccnc3cc(Cl)ccc23)nc(N2CCOCC2)n1 | – | 0.0403 (≈ 0.0783 µM) | 1068.32 | 10.6 (≈ 20.7 µM) | – |
| Clc1ccc2c(NCCCNc3nc(NCCCN4CCOCC4)nc(N4CCCCC4)n3)ccnc2c1 | – | 0.00523 (≈ 0.00968 µM) | 860.41 | 7.54 (≈ 14 µM) | Activity (Plasmodium yoelii [4]): Toxic |
| CN1CCN(c2nc(NCCNc3ccnc4cc(Cl)ccc34)nc(N3CCCCC3)n2)CC1 | – | 0.00788 (≈ 0.0163 µM) | 958.12 | 9.1 (≈ 18.9 µM) | Activity (Plasmodium yoelii [4]): Toxic |
| O=C(NCCCNc1ccnc2cc(Cl)ccc12)C(=O)NCCN1CCOCC1 | – | 0.0822 (≈ 0.196 µM) | 191.82 | 10.7 (≈ 25.4 µM) | – |
| Clc1ccc2c(NCCNc3nc(NCCN4CCOCC4)nc(N4CCCCC4)n3)ccnc2c1 | Not Active | – | – | – | – |
